# Compound activity: PubChem BioAssay, Johns Hopkins Ion Channel Center
# TRPC6 act: activates the mouse TRPC6 cation channel; Q61143; HEK293-TRPC6 membrane potential dye fluorescence; hits give high values; B-score at 10 µM; 310,000 tested, 0.13% active; AID 2550;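 active = B-score of the integrated fluorescence ratio above library mean plus 3 SD, and starting fluorescence ratio within library mean plus 5 SD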;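 also: higher score means more depolarization so channel activation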
# TRPC6 inh: inhibitors of mouse TRPC6 channel. B-score at 10 µM. 310,000 tested, 1.1% active. HEK293-TRPC6, membrane potential dye, ACh-evoked depolarization; hits give low values. Q61143;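 active = B-score under library mean minus 3 SD, initial fluorescence not abnormally high, positive integrated signal ratio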;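 also: B-score derived from integrated fluorescence ratio over the kinetic read; more negative B-score means stronger inhibition of depolarization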
# TRPC4 potent: TRPC4 (mouse) allosteric potentiation | HEK293 TRPC4beta/mu-opioid, DAMGO EC20, Fluo-4 Ca2+ flux; hits give high values | B-score at 10 µM | 310,000 tested, 0.42% active;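 active = B-score of calcium response area above 5 SD of library B-scores, with initial fluorescence ratio within 5 SD of library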;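 also: B-score of integrated fluorescence ratio over time as area under calcium response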
# Target sequence (Q9QUQ5 whole entry, looked up): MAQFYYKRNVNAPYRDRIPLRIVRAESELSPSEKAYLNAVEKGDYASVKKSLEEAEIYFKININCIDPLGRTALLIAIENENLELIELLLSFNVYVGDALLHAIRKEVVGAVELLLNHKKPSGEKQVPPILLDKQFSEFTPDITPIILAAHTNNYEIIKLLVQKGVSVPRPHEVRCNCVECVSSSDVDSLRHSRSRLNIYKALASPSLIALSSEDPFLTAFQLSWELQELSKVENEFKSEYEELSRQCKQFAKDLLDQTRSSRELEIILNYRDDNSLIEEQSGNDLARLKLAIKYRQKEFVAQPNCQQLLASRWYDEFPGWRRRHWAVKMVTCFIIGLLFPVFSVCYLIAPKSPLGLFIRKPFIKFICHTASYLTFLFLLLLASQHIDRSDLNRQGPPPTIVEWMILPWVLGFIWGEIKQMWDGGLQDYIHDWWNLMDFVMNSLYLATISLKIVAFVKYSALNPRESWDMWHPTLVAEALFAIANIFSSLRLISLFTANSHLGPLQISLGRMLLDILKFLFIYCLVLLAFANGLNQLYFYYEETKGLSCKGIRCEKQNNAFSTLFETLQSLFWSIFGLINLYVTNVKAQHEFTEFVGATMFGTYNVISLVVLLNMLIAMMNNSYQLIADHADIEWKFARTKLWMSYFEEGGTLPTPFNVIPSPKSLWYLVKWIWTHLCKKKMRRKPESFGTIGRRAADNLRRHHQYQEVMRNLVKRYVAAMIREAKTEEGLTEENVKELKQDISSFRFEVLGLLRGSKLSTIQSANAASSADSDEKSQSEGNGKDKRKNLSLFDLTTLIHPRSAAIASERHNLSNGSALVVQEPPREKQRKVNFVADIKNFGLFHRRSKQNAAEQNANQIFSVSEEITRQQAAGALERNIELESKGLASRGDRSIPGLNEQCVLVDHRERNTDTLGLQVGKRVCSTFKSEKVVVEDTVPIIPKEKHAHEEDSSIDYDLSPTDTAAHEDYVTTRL
# TRPC4 act: TRPC4 (mouse) channel activation. 310,000 tested, 0.49% active. B-score at 10 µM. HEK293 TRPC4beta/mu-opioid, Fluo4 calcium fluorescence; hits give high values;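 active = B-score above 5 SD of library B-scores, and initial fluorescence ratio not above library mean plus 5 SD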;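 also: positive B-score marks a calcium rise read as TRPC4 activation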
#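 Assay system: HEK293 stable line with TRPC4beta plus mu-opioid receptor. Times: dye 45 min RT, read 110 s. Measured by: kinetic Fluo4 calcium fluorescence. Measure: B score of integrated ratio. Controls: assay buffer as low control, maximal DAMGO as high control.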
# TRPC4 block: blocks the mouse TRPC4 cation channel; Q9QUQ5; HEK293 TRPC4beta/mu-opioid, DAMGO-evoked Fluo4 calcium flux; hits give low values; B-score at 10 µM; 300,000 tested, 0.39% active;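 active = B-score over 3 SD under the library average, no early fluorescence shift, positive overall ratio signal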
#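 System: stable TRPC4beta/mu-opioid receptor HEK293 cells; Dosing: single-point compound dosing; Measured by: Fluo4 Ca2+ flux fluorescence; Read-out basis: per-well B score of integrated baseline-normalized Fluo4 ratio.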
# TRPC4 sel inh 2: second check of whether TRPC6 inhibitors also affect mouse TRPC4; inhibition, % at 10 µM; 920 tested, 42% active; shares compounds with TRPC6 inh; HEK293 TRPC4/MOR, membrane potential dye fluorescence; channel activated by saturating DAMGO dose; AID 2776;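 active = compounds whose fluorescence signal differed from control wells by over 3 SD, either direction, in both duplicate plates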
# TRPC4 spec: selectivity of TRPC6 inhibitors: effect on mouse TRPC4; shares compounds with TRPC6 inh; HEK293 TRPC4/mu-opioid, membrane potential fluorescence; activity change, negative = inhibition, % at 10 µM; 920 tested, 61% active;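 active = rise or fall in signal beyond 3 SD of buffer-only wells in both replicate plates, either sign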;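 also: integrated kinetic ratio of fluorescence range over baseline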
# HEK293 MPD ctr 2-1: second check of TRPC6 inhibitor effects in parental HEK293 cells; 920 tested, 31% active; signal change vs control, % at 10 µM; shares compounds with TRPC6 inh; parental HEK293 membrane potential dye fluorescence; maximal acetylcholine challenge after compound addition;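 active = membrane potential signal moving either way by over 3 SD of the maximum-effect control, in both duplicate plates, meaning non-specific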
# HEK293 MPD ctr-1: checks TRPC6 inhibitor effects in parental HEK293 cells; shares compounds with TRPC6 inh; parental HEK293 membrane potential dye fluorescence; membrane potential signal change, % at 10 µM; 920 tested, 60% active;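 active = membrane potential signal shifting up or down by more than 3 SD of buffer-only wells, on both duplicate plates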
# HEK293 MPD ctr-2: parental HEK293 nonspecific activity of TRPC6 modulators. membrane potential dye fluorescence. shares compounds with TRPC6 inh. 2,400 tested, 51% active. membrane potential signal change, % at 10 µM;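 active = membrane potential signal moves up or down beyond 5 SD from buffer-only wells, on both duplicate plates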
# HEK293 MPD ctr 2-2: second counter-screen for TRPC6 modulators: effect in parental HEK293 cells. inhibition, % at 10 µM. membrane potential dye fluorescence; after compound, maximal acetylcholine stimulation. 2,400 tested, 14% active. shares compounds with TRPC6 inh;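 active = membrane potential signal drops by more than 5 SD from the mean control signal, in both duplicate plates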;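 also: plate controls were acetylcholine ECmax control wells for no effect and buffer only wells for full effect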
# TRPC4 ctr mod: tests whether TRPC6 modulators also affect mouse TRPC4; shares compounds with TRPC6 inh; HEK293 TRPC4/mu-opioid, membrane potential fluorescence; percent change from control (negative = decrease, positive = increase), % at 10 µM; 2,400 tested, 69% active; AID 488927;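 active = membrane potential signal moved up or down beyond 5 SD of buffer control wells, in both duplicate plates, actives on both sides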;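 also: plate controls were assay buffer wells for no effect and DAMGO maximal-effect wells for full effect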
# TRPC4 ctr inh 2: second check of whether TRPC6 modulators also affect mouse TRPC4; shares compounds with TRPC6 inh; HEK293 TRPC4/mu-opioid, membrane potential dye fluorescence; stimulated with maximal-effect DAMGO; inhibition, % at 10 µM; 2,400 tested, 55% active; AID 488928;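 active = drop in membrane potential signal beyond 5 SD of the control wells in both duplicate plates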;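 also: TRPC4 counter screen for TRPC6 hits run under conditions tuned for TRPC6 not TRPC4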
# TRPC6 inh conf: confirmation of mouse TRPC6 inhibitors. shares compounds with TRPC6 inh. HEK293-TRPC6, membrane potential dye, ACh-evoked depolarization. inhibition, % at 10 µM. 3,300 tested, 43% active. AID 488960;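 active = fluorescence ratio falls more than 5 SD below the full-stimulation control mean, in both duplicate runs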;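 also: integrated fluorescence ratio of peak minus minimum over baseline after agonist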
# TRPC6 act conf: mouse TRPC6 activator confirmation; HEK293-TRPC6 membrane potential dye fluorescence, FDSS; shares compounds with TRPC6 inh; activation, % at 10 µM; 2,800 tested, 11% active;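 active = ratio signal rise beyond 5 SD above unstimulated control wells' mean, seen in both duplicate runs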;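 also: plate controls were buffer EC0 wells for no effect and acetylcholine ECmax response for full effect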
# Starred values were filed as active, the others as inactive; i = inactive; x = no result given. Hits are enriched below; roughly 2.3% of the tested compounds scored in any of these assays.
SMILES,TRPC6 act,TRPC6 inh,TRPC4 potent,TRPC4 act,TRPC4 block,HEK293 MPD ctr-2,HEK293 MPD ctr 2-2,TRPC4 ctr mod,TRPC4 ctr inh 2,TRPC6 inh conf,TRPC6 act conf,others
CCC(C)N(CCNC(=O)CC1Oc2ccccc2NC1=O)C1CCCCC1 (centres undefined),i,-8*,i,i,i,x,x,x,x,60%*,x,TRPC4 sel inh 2=i;TRPC4 spec=19%*;HEK293 MPD ctr 2-1=i;HEK293 MPD ctr-1=11%*
CN1CCN(S(=O)(=O)c2ccc(NC(=O)Cc3ccc([N+](=O)[O-])cc3)cc2)CC1,i,i,i,i,i,x,x,x,x,x,x,
O=C(Cc1cccc(C(F)(F)F)c1)OCN1C(=O)c2ccccc2C1=O,i,i,i,i,i,x,x,x,x,x,x,
O=C(CCNC(=O)c1ccc(Cl)cc1)Nc1ccccc1N1CCCC1,i,i,i,i,i,x,x,x,x,x,x,
O=C(N=Nc1c(O)[nH]c2ccc(Cl)cc12)c1cc(-c2cccs2)nc2ccccc12,i,-5.7*,i,i,i,i,i,i,i,i,i,
Cc1ccc(C)c(S(=O)(=O)N2CCC(c3nc4c(nnn4Cc4ccc5c(c4)OCCO5)c(=O)[nH]3)CC2)c1,i,i,i,i,i,x,x,x,x,x,x,
Cc1cccc(N=Nc2cnc(N)s2)c1,i,i,i,i,i,x,x,x,x,x,x,
NC(=O)c1[nH]cnc1N,i,i,i,i,i,x,x,x,x,x,x,
CN1CCN(/N=C/c2ccc(-c3ccc([N+](=O)[O-])cc3Cl)o2)CC1,13*,i,i,i,i,260%*,i,39%*,i,i,92%*,
Cc1ccc(F)cc1NC(=O)N1CCN(c2ccnc3cc(Cl)ccc23)CC1,i,-5.3*,i,i,i,-94%*,i,-24%*,i,i,i,
COc1ccc(C(=O)Nc2ccccc2N2CCCC2)cc1,i,i,i,i,i,x,x,x,x,x,x,
O=C(NCCn1cccn1)C1CCC(=O)N(CCc2ccccc2)C1 (centres undefined),i,i,i,i,i,x,x,x,x,x,x,
CCN(CC)CCCNCC(=O)Nc1ccc2c(c1)CCC2,i,i,i,i,i,x,x,x,x,x,x,
COc1ccc(-c2nc3n(c2C)Cc2ccccc2-3)cc1,i,-6.2*,i,i,i,-70%*,i,-14%*,52%*,i,i,
CCCC[C@@H]1CNCCN1CCc1cccc(F)c1,i,i,i,i,i,x,x,x,x,x,x,
O=C(NCCS(=O)(=O)N1CCN(c2ccccc2)CC1)c1ccccc1F,i,i,i,i,i,x,x,x,x,x,x,
CCC(=O)Nc1cccc(-n2nnnc2SCC(=O)N2CCCCC2)c1,i,i,10*,i,i,x,x,x,x,x,x,
COc1ccc(N2CCN(CC(O)COc3ccc(C)c(C)c3)CC2)cc1 (centres undefined),i,-6.1*,i,i,i,i,i,i,48%*,i,i,
Cc1ccc2nc3c(cc(C(=O)NC4CCCC4)c(=N)n3C3CCCCC3)c(=O)n2c1,i,-6.4*,i,i,i,-186%*,i,-32%*,43%*,58%*,i,
Cc1nn2c(NCCN(C)C)c3c(nc2c1-c1ccccc1)CCCC3,i,-7.3*,i,i,i,-192%*,i,-36%*,52%*,48%*,i,
CCOc1ccc(N2C=Nc3ccc(OCC)cc3C2)cc1,i,-5.7*,i,i,i,-82%*,i,-18%*,34%*,i,i,
Clc1ccc2c(c1)C(N1CCNCC1)Cc1ccccc1S2 (centres undefined),i,-5.4*,i,i,i,i,i,i,74%*,64%*,i,
NC(=O)CN1C(=O)NC2(CCCc3sccc32)C1=O (centres undefined),i,i,i,i,i,x,x,x,x,x,x,
CCN(c1ccccc1)S(=O)(=O)c1cccc(C(=O)NCc2ccccn2)c1,i,i,i,i,i,x,x,x,x,x,x,
COc1cc(C2N(c3ccc(Cl)cc3)C(=O)C3CCCN32)cc(OC)c1OC (centres undefined),i,i,i,i,i,x,x,x,x,x,x,
CSc1ccc(/C=C(\NC(=O)c2ccco2)C(=O)N2CCCCC2)cc1,i,i,i,i,i,x,x,x,x,x,x,
CCN(CC)CC(=O)N1c2ccccc2Sc2ccc(Cl)cc21,i,-8.2*,i,i,i,x,x,x,x,i,x,TRPC4 sel inh 2=i;TRPC4 spec=6.0%*;HEK293 MPD ctr 2-1=i;HEK293 MPD ctr-1=7.4%*
COc1cc(OC)cc(-n2nnnc2SCC(=O)N2CCCC2)c1,i,i,i,i,i,x,x,x,x,x,x,
COC(=O)CSc1nc(-c2ccccc2)c2c(c1C#N)CCCC2,i,i,i,i,i,x,x,x,x,x,x,
CCOC(=O)N1CCC(N2Cc3cccc(C(=O)Nc4cccc(F)c4)c3C2=O)CC1,i,-9.2*,i,i,i,x,x,x,x,90%*,i,TRPC4 sel inh 2=i;TRPC4 spec=i;HEK293 MPD ctr 2-1=-12%*;HEK293 MPD ctr-1=i
